Laboratory results taken from ChEMBL document CHEMBL1143736, “Synthesis and antimycobacterial activity of 4-(5-substituted-1,3,4-oxadiazol-2-yl)pyridines” (Bioorg Med Chem, 2007).
Converted amounts (≈) assume the structure as drawn.

How the values were obtained:
[1] = tested on: Mycobacterium tuberculosis; test: Antimycobacterial activity against Mycobacterium tuberculosis H37Rv; assay type: functional
Outline: (§1)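 Modified microplate Alamar Blue assay (MABA). Inoculum came from a log-phase culture matched to McFarland 1, diluted 1:50 in Middlebrook 7H9 to 6 × 10^6 CFU/mL, and prepared just before inoculation.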

[2] = tested on: Mycobacterium tuberculosis; test: Antimycobacterial activity against drug-sensitive Mycobacterium tuberculosis CIBIN 687 isolates; assay type: functional; outline: as §1
[3] = tested on: Mycobacterium tuberculosis; test: Antimycobacterial activity against drug-sensitive Mycobacterium tuberculosis CIBIN 650 isolates; assay type: functional; outline: as §1
[4] = tested on: Vero; test: Cytotoxicity against Vero cells; assay type: cell-based; conditions: Chlorocebus sabaeus
Outline: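 Vero cells in DMEM with 10% FBS (1.5 × 10^5 cells/mL) grown 24 h at 36.5 °C, 5% CO2; medium renewed, compounds (DMSO stocks) added in triplicate at 100–0.390 µg/mL by two-fold serial dilution, 24 h. Cells trypsinized, trypan blue stained, 100 counted for % dead, corrected against untreated controls (2.5% DMSO); IC50 by probit; three independent experiments, mean ± SE.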

[5] = Toxicity against adherent human PBMC; assay type: cell-based
Outline: (§2)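 PBMC from one healthy volunteer, isolated at room temperature, in RPMI 1640 + 10% FBS at 1 × 10^6 cells/mL; compounds tested in quintuplicate, 24 h. Non-adherent cells taken with supernatant, adherent cells recovered with trypsin–EDTA, each fraction pelleted (600g, 5 min) and read separately; IC50 per fraction.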

[6] = Toxicity against non-adherent human PBMC; assay type: cell-based; outline: as §2
[7] = tested on: PBMC; test: Survival of adherent human PBMC at 100 ug/mL; assay type: functional; conditions: read-out: Survival
Outline: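 PBMC came from one healthy volunteer, isolated at room temperature, and were plated at 1 × 10^6 cells/mL in RPMI 1640 + 10% FBS. Compound was added in quintuplicate and incubated 24 h. Both fractions were pelleted at 600g for 5 min.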

SMILES	MIC [1] [µM]	MIC [2] [µM]	MIC [3] [µM]	IC50 [4] [µM]	IC50 [5] [µg/mL]	IC50 [6] [µg/mL]	viability at 100 µg/mL [7] [%]
Cc1nnc(-c2ccncc2)o1	49.7 (≈ 8.01 µg/mL)	6.21 (≈ 1 µg/mL)	49.7 (≈ 8.01 µg/mL)	–	–	–	–
ClCc1nnc(-c2ccncc2)o1	41 (≈ 8.03 µg/mL)	41 (≈ 8.03 µg/mL)	41 (≈ 8.03 µg/mL)	64.6	–	–	–
CCCCCCCCCCCCCCCc1nnc(-c2ccncc2)o1	0.35 (≈ 0.125 µg/mL)	0.7 (≈ 0.25 µg/mL)	0.09 (≈ 0.0322 µg/mL)	95.5	125 (≈ 350 µM)	15.8 (≈ 44.3 µM)	–
c1cc(-c2nnc(-c3ccncc3)o2)ccn1	8.93 (≈ 2 µg/mL)	4.46 (≈ 1 µg/mL)	8.93 (≈ 2 µg/mL)	92.4	–	–	–
CCCCCCCCCCCCCCCCCc1nnc(-c2ccncc2)o1	0.65 (≈ 0.251 µg/mL)	0.65 (≈ 0.251 µg/mL)	0.16 (≈ 0.0617 µg/mL)	86.7	312 (≈ 810 µM)	45.4 (≈ 118 µM)	–
O=[N+]([O-])c1ccc(-c2nnc(-c3ccncc3)o2)cc1	29.9 (≈ 8.01 µg/mL)	29.9 (≈ 8.01 µg/mL)	29.9 (≈ 8.01 µg/mL)	–	–	–	–
O=[N+]([O-])c1cc(-c2nnc(-c3ccncc3)o2)cc([N+](=O)[O-])c1	25.5 (≈ 8 µg/mL)	6.39 (≈ 2 µg/mL)	25.5 (≈ 8 µg/mL)	77.1	–	–	–
CN(C)c1ccc(-c2nnc(-c3ccncc3)o2)cc1	3.76 (≈ 1 µg/mL)	3.76 (≈ 1 µg/mL)	30 (≈ 8 µg/mL)	50.4	–	–	–
FC(F)(F)c1nnc(-c2ccncc2)o1	37.2 (≈ 8.01 µg/mL)	37.2 (≈ 8.01 µg/mL)	37.2 (≈ 8.01 µg/mL)	–	–	–	–
O=[N+]([O-])c1ccccc1-c1nnc(-c2ccncc2)o1	7.46 (≈ 2 µg/mL)	3.73 (≈ 1 µg/mL)	7.46 (≈ 2 µg/mL)	32.4	–	–	–
COc1cc(-c2nnc(-c3ccncc3)o2)cc(OC)c1OC	14.1 (≈ 4.42 µg/mL)	3.53 (≈ 1.11 µg/mL)	7.06 (≈ 2.21 µg/mL)	250	–	–	–
c1ccc(-c2nnc(-c3ccncc3)o2)cc1	8.97 (≈ 2 µg/mL)	4.48 (≈ 1 µg/mL)	8.97 (≈ 2 µg/mL)	67.8	–	–	–
CN[C@@H]1[C@H](O[C@H]2[C@H](O[C@H]3[C@H](O)[C@@H](O)[C@H](N=C(N)N)[C@@H](O)[C@@H]3N=C(N)N)O[C@@H](C)[C@]2(O)C=O)O[C@@H](CO)[C@H](O)[C@H]1O (stereo in doubt) [STREPTOMYCIN]	0.86 (≈ 0.5 µg/mL)	–	0.1 (≈ 0.0582 µg/mL)	> 100	–	–	–
CC[C@@H](CO)NCCN[C@@H](CC)CO [ETHAMBUTOL]	9.8 (≈ 2 µg/mL)	–	–	> 100	–	–	–
NNC(=O)c1ccncc1 [ISONIAZID]	0.44 (≈ 0.0603 µg/mL)	0.91 (≈ 0.125 µg/mL)	0.91 (≈ 0.125 µg/mL)	39.8	> 100	87.1 (≈ 635 µM)	> 95
CO[C@H]1/C=C/O[C@@]2(C)Oc3c(C)c(O)c4c(O)c(c(/C=N/N5CCN(C)CC5)c(O)c4c3C2=O)NC(=O)/C(C)=C\C=C\[C@H](C)[C@H](O)[C@@H](C)[C@@H](O)[C@@H](C)[C@H](OC(C)=O)[C@@H]1C [RIFAMPIN]	0.07 (≈ 0.0576 µg/mL)	–	–	> 100	–	–	–
